Calls of active or inactive are those of the source. No cut-off for these calls is given here. Square brackets hold non-standard residues; d marks the D form. Peptide text beside a SMILES is read from it.

Among the data in ChEMBL document CHEMBL5036309, “Orally Active Peptide Vector Allows Using Cannabis to Fight Pain While Avoiding Side Effects” (J Med Chem, 2021) are inhibition and Activity values, retold here.

Test [1] relates to HEK293T. Nature of the test: Inhibition of human c-YFP fused CB1R/n-YFP fused 5HT2A receptor heterodimer formation expressed in HEK293T cells assessed as decrease in forskolin induced cAMP level preincubated for 15 mins forskolin and WIN 55,212-2 stimulation and measured after 15 mins by HTRF assay. The format is cell-based. The note with it: time 30.0 min. For orientation: cAMP levels reflect the balance of adenylyl cyclase and phosphodiesterase activity.

Test [2] relates to HEK293T. Nature of the test: Inhibition of human c-YFP fused CB1R/n-YFP fused 5HT2A receptor heterodimer formation expressed in HEK293T cells assessed as decrease in forskolin induced cAMP level preincubated for 15 mins forskolin and DOI stimulation and measured after 15 mins by HTRF assay. It counts as cell-based. The note with it: time 30.0 min.
Test [3] has as its system HEK293T. Nature of the test: Inhibition of human c-YFP fused CB1R/n-YFP fused 5HT2A receptor heterodimer formation expressed in HEK293T cells assessed as increase in pERK level preincubated for 15 mins followed by WIN 55,212-2 stimulation for 7 mins by microplate reader method. It counts as cell-based. The note with it: time 22.0 min.
Test [4] concerns HEK293T. Nature of the test: Inhibition of human c-YFP fused CB1R/n-YFP fused 5HT2A receptor heterodimer formation expressed in HEK293 cells assessed as increase in pERK level preincubated for 15 mins followed by DOI stimulation for 7 mins by microplate reader method. It counts as cell-based. As to conditions: time 22.0 min.
Test [5] deals with HEK293T. Nature of the test: Inhibition of human c-YFP fused CB1R/n-YFP fused 5HT2A receptor heterodimer formation transfected in human HEK293T cells at 4 uM incubated for 4 hrs by BIFC assay. It counts as cell-based. In short, it runs like this: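 HEK-293T cells were cotransfected 48 h with 5HT2AR-cYFP and CB1R-nYFP (4 μg cDNA each, polyethylenimine), then treated with 4 μM peptide or vehicle for 4 h at 37 °C. Reconstituted YFP Venus was read on 20 μg protein at 530 nm emission with 400 nm excitation, minus the fluorescence of non-expressing cells. Mean ± SEM, n = 10–30.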

The test system of another test is BEND3. Briefly: Induction of BBB translocation in mouse BEND3 cells measured after 24 hrs by fluorescence analysis. The format is functional, cell-based. In short, it runs like this:
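5(6)-Carboxyfluorescein-labeled peptides were applied to a transwell BBB model of bEnd.3 cells. Translocation (%) was measured as fluorescence in the basolateral chamber after 24 h, with a trans-BBB peptide as positive control. Barrier integrity was checked afterward by FD4 dextran permeability. Mean ± SEM, n = 3–6, independent cultures on different days.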

For H-VYAYMYILWSKSKSK-NH2, the inhibition result in the test with HEK293T [1], in the test with HEK293T [2], in the test with HEK293T [3] and in the test on HEK293T [4] was “Active” throughout.
As to H-VYAYMYILWRKR-NH2, the inhibition result in the test with HEK293T [1], in the test on HEK293T [2], with HEK293T [3] and in the test on HEK293T [4] was “Active” each time.
In the case of H-VYAYMYILWAGILKRW-NH2, the inhibition result in the test on HEK293T [1], in the test on HEK293T [2], in the test on HEK293T [3] and in the test with HEK293T [4] was “Active” in each case.
In the case of H-AGILKRWKTLVLILVV-NH2, the inhibition entry in the test with HEK293T [1], in the test with HEK293T [2], in the test on HEK293T [3] and with HEK293T [4] was “Active” in each case.
For the compound H-SKSKSKKTLVLILVV-NH2, the inhibition entry with HEK293T [1], in the test on HEK293T [2], with HEK293T [3] and with HEK293T [4] was “Active” each time.
With `CC[C@H](C)[C@H](NC(=O)[C@@H](NC(=O)[C@@H]1CCCN1C(=O)[C@H](CC(N)=O)NC(=O)[C@@H](NC(=O)[C@@H](NC(=O)[C@H](CO)NC(=O)[C@H](CC(N)=O)NC(=O)[C@H](CC(C)C)NC(=O)[C@H](CC(C)C)NC(=O)[C@H](CS)NC(=O)[C@H](CC(C)C)NC(=O)[C@H](CCSC)NC(=O)[C@H](CO)NC(=O)[C@H](CS)NC(=O)[C@H](Cc1ccccc1)NC(=O)[C@H](C)NC(=O)[C@H](Cc1ccccc1)NC(=O)[C@@H](NC(=O)[C@@H](NC(=O)[C@H](CCCCN)NC(=O)[C@@H](NC(=O)[C@@H](N)CC(C)C)[C@@H](C)CC)[C@@H](C)O)C(C)C)[C@@H](C)O)C(C)C)[C@@H](C)CC)C(=O)N[C@@H](Cc1ccc(O)cc1)C(=O)N[C@@H](C)C(=O)N[C@@H](CC(C)C)C(=O)N[C@@H](CCCNC(=N)N)C(=O)NCC(=O)N[C@@H](CCCNC(=N)N)C(=O)N[C@@H](CCCCN)C(=O)N[C@@H](CCCCN)C(=O)N[C@@H](CCCNC(=N)N)C(=O)N[C@@H](CCCNC(=N)N)C(=O)N[C@@H](CCC(N)=O)C(=O)N[C@@H](CCCNC(=N)N)C(=O)N[C@@H](CCCNC(=N)N)C(=O)N[C@@H](CCCNC(=N)N)C(N)=O` (H-LIKTVFAFCSMLCLLNSTVNPIIYALRGRKKRRQRRR-NH2), the inhibition entry in the test with HEK293T [5], in the test with HEK293T [1], with HEK293T [3] and in the test on HEK293T [4] was “inactive” in each case.
Take `COc1cccc([C@H](O)C2CCN(CCc3ccc(F)cc3)CC2)c1OC`: the inhibition entry in the test with HEK293T [1], in the test on HEK293T [2], in the test with HEK293T [3] and with HEK293T [4] was “inactive” each time.
As to H-RKRKTLVLILVV-NH2, the inhibition entry with HEK293T [1], in the test on HEK293T [2], in the test with HEK293T [3] and with HEK293T [4] was “Active” in each case.
Regarding `Cc1c(C(=O)NN2CCCCC2)nn(-c2ccc(Cl)cc2Cl)c1-c1ccc(Cl)cc1`, the inhibition entry with HEK293T [1], with HEK293T [2], with HEK293T [3] and in the test on HEK293T [4] was “inactive” throughout.
Take H-GRKKRRQRRRKTLVLILVV-NH2: the inhibition entry in the test on HEK293T [5], in the test with HEK293T [1], in the test on HEK293T [2], with HEK293T [3] and in the test with HEK293T [4] was “Active” in each case.
Take `CC[C@H](C)[C@H](NC(=O)[C@H](Cc1ccc(O)cc1)NC(=O)[C@H](CCSC)NC(=O)[C@H](Cc1ccc(O)cc1)NC(=O)[C@H](C)NC(=O)[C@H](Cc1ccc(O)cc1)NC(=O)[C@@H](N)C(C)C)C(=O)N[C@@H](CC(C)C)C(=O)N[C@@H](Cc1c[nH]c2ccccc12)C(=O)N[C@H](CO)C(=O)N[C@H](CCCCN)C(=O)N[C@H](CO)C(=O)N[C@H](CCCCN)C(=O)N[C@H](CO)C(=O)N[C@H](CCCCN)C(N)=O` (H-VYAYMYILW[dS][dK][dS][dK][dS][dK]-NH2): the inhibition entry with HEK293T [1], in the test with HEK293T [2], in the test with HEK293T [3] and in the test with HEK293T [4] was “Active” in each case. Further, in the test with BEND3, the outcome was Active.
For `CC[C@@H](C)[C@@H](NC(=O)CNC(=O)[C@@H](C)N)C(=O)N[C@H](CC(C)C)C(=O)N[C@H](CCCCN)C(=O)N[C@H](CCCNC(=N)N)C(=O)N[C@H](Cc1c[nH]c2ccccc12)C(=O)N[C@@H](CCCCN)C(=O)N[C@H](C(=O)N[C@@H](CC(C)C)C(=O)N[C@H](C(=O)N[C@@H](CC(C)C)C(=O)N[C@H](C(=O)N[C@@H](CC(C)C)C(=O)N[C@H](C(=O)N[C@H](C(N)=O)C(C)C)C(C)C)[C@@H](C)CC)C(C)C)[C@@H](C)O` (H-[dA]G[dI][dL][dK][dR][dW]KTLVLILVV-NH2), the inhibition entry in the test on HEK293T [1], with HEK293T [2], in the test with HEK293T [3] and with HEK293T [4] was “Active” in each case. The result in the test on BEND3 was Active.
Turning to `CC[C@@H](C)[C@@H](NC(=O)CNC(=O)[C@@H](C)NC(=O)[C@H](Cc1c[nH]c2ccccc12)NC(=O)[C@H](CC(C)C)NC(=O)[C@@H](NC(=O)[C@H](Cc1ccc(O)cc1)NC(=O)[C@H](CCSC)NC(=O)[C@H](Cc1ccc(O)cc1)NC(=O)[C@H](C)NC(=O)[C@H](Cc1ccc(O)cc1)NC(=O)[C@@H](N)C(C)C)[C@@H](C)CC)C(=O)N[C@H](CC(C)C)C(=O)N[C@H](CCCCN)C(=O)N[C@H](CCCNC(=N)N)C(=O)N[C@H](Cc1c[nH]c2ccccc12)C(N)=O` (H-VYAYMYILW[dA]G[dI][dL][dK][dR][dW]-NH2), the inhibition entry with HEK293T [1], in the test with HEK293T [2], in the test on HEK293T [3] and with HEK293T [4] was “Active” throughout. In addition, the outcome with BEND3 was Active.
Turning to H-VYAYMYILWGRKKRRQRRR-NH2, the inhibition result with HEK293T [5], in the test with HEK293T [1], in the test with HEK293T [2], in the test with HEK293T [3] and in the test with HEK293T [4] was “Active” throughout.
Consider `CC[C@H](C)[C@H](NC(=O)[C@H](CC(C)C)NC(=O)[C@@H](NC(=O)[C@H](CC(C)C)NC(=O)[C@@H](NC(=O)[C@H](CCCCN)NC(=O)[C@@H](CCCCN)NC(=O)[C@@H](CO)NC(=O)[C@@H](CCCCN)NC(=O)[C@@H](CO)NC(=O)[C@@H](CCCCN)NC(=O)[C@H](N)CO)[C@@H](C)O)C(C)C)C(=O)N[C@@H](CC(C)C)C(=O)N[C@H](C(=O)N[C@H](C(N)=O)C(C)C)C(C)C` (H-[dS][dK][dS][dK][dS][dK]KTLVLILVV-NH2), for which the inhibition entry in the test with HEK293T [1], with HEK293T [2], in the test on HEK293T [3] and in the test with HEK293T [4] was “Active” in each case. Besides, the outcome with BEND3 was Active.
As for “H-GRKKRRQRRRKTLVLILVVLIICWGPLLAIMVYDVF-NH2”, the inhibition result in the test on HEK293T [5], in the test on HEK293T [1], with HEK293T [3] and with HEK293T [4] was “Active” in each case.
Take “H-ETYLMFWIGVTSVLLLFIVYAYMYILWGRKKRRQRRR-NH2”: the inhibition entry with HEK293T [5], in the test on HEK293T [1], in the test on HEK293T [3] and in the test on HEK293T [4] was “Active” in each case.
